Results published in ChEMBL document CHEMBL1287747, “Highly active antimycobacterial derivatives of benzoxazine” (2010).
In brackets after ≈: the same amount, converted by molar mass.

Legend:
Type in all cases: functional
[1] = system: Mycobacterium tuberculosis; experiment: Antimycobacterial activity against Mycobacterium tuberculosis CNCTC My 331/88 after 14 days by microdilution method; settings: CNCTC My 331/88, 336 h
Summary of the method: (§1)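 Strains from the Czech National Collection of Type Cultures, tested by dilution micromethod in Šula semisynthetic medium. Incubated at 37 °C and read at 14 and 21 days. MIC is the lowest concentration inhibiting growth.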

[2] = system: Mycobacterium tuberculosis; experiment: Antimycobacterial activity against Mycobacterium tuberculosis CNCTC My 331/88 after 21 days by microdilution method; settings: CNCTC My 331/88, 504 h; summary of the method: as §1
[3] = system: Mycobacterium avium; experiment: Antimycobacterial activity against Mycobacterium avium CNCTC My 330/88 after 14 days by microdilution method; settings: CNCTC My 330/88, 336 h; summary of the method: as §1
[4] = system: Mycobacterium avium; experiment: Antimycobacterial activity against Mycobacterium avium CNCTC My 330/88 after 21 days by microdilution method; settings: CNCTC My 330/88, 504 h; summary of the method: as §1
[5] = system: Mycobacterium kansasii; experiment: Antimycobacterial activity against Mycobacterium kansasii CNCTC My 235/80 after 14 days by microdilution method; settings: CNCTC My 235/80, 336 h; summary of the method: as §1
[6] = system: Mycobacterium kansasii; experiment: Antimycobacterial activity against Mycobacterium kansasii CNCTC My 235/80 after 21 days by microdilution method; settings: CNCTC My 235/80, 504 h; summary of the method: as §1
[7] = system: Mycobacterium kansasii; experiment: Antimycobacterial activity against Mycobacterium kansasii 6509/96 after 14 days by microdilution method; settings: 6509/96, 336 h
Summary of the method: (§2)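 Clinical isolate that, unlike the standard strain, is not isoniazid-resistant. Tested by dilution micromethod in Šula semisynthetic medium, with compounds added in DMSO at final 1000 down to 0.25 µmol/L in twofold steps. Löwenstein-Jensen plate used as inoculum sterility and growth control. Incubated at 37 °C and read at 14 and 21 days. MIC is the lowest concentration inhibiting growth.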

[8] = system: Mycobacterium kansasii; experiment: Antimycobacterial activity against Mycobacterium kansasii 6509/96 after 21 days by microdilution method; settings: 6509/96, 504 h; summary of the method: as §2

| Structure (SMILES) | MIC [1] | MIC [2] | MIC [3] | MIC [4] | MIC [5] | MIC [6] | MIC [7] | MIC [8] |
| --- | --- | --- | --- | --- | --- | --- | --- | --- |
| CC(C)c1ccc(-n2c(=S)oc3ccc(F)cc3c2=S)cc1 | 0.25 µM (≈ 0.0829 µg/mL) | 0.5 µM (≈ 0.166 µg/mL) | 0.5 µM (≈ 0.166 µg/mL) | 1 µM (≈ 0.331 µg/mL) | 4 µM (≈ 1.33 µg/mL) | 8 µM (≈ 2.65 µg/mL) | 2 µM (≈ 0.663 µg/mL) | 4 µM (≈ 1.33 µg/mL) |
| Cc1ccc(-n2c(=O)oc3ccc(Br)cc3c2=O)cc1 | 16 µM (≈ 5.31 µg/mL) | 16 µM (≈ 5.31 µg/mL) | 31 µM (≈ 10.3 µg/mL) | 31 µM (≈ 10.3 µg/mL) |  | 62 µM (≈ 20.6 µg/mL) |  |  |
| Cc1ccc(-n2c(=O)oc3ccc(Br)cc3c2=S)cc1 | 0.5 µM (≈ 0.174 µg/mL) | 1 µM (≈ 0.348 µg/mL) | 32 µM (≈ 11.1 µg/mL) | 32 µM (≈ 11.1 µg/mL) | 2 µM (≈ 0.696 µg/mL) | 4 µM (≈ 1.39 µg/mL) | 2 µM (≈ 0.696 µg/mL) | 4 µM (≈ 1.39 µg/mL) |
| Cc1ccc(-n2c(=S)oc3ccc(Br)cc3c2=S)cc1 | 0.5 µM (≈ 0.182 µg/mL) | 1 µM (≈ 0.364 µg/mL) | 15 µM (≈ 5.46 µg/mL) | 30 µM (≈ 10.9 µg/mL) | 4 µM (≈ 1.46 µg/mL) | 4 µM (≈ 1.46 µg/mL) | 4 µM (≈ 1.46 µg/mL) | 4 µM (≈ 1.46 µg/mL) |
| CCC(C)c1ccc(-n2c(=S)oc3ccc(F)cc3c2=S)cc1 (configuration not stated) | 0.25 µM (≈ 0.0864 µg/mL) | 0.25 µM (≈ 0.0864 µg/mL) | 0.5 µM (≈ 0.173 µg/mL) | 1 µM (≈ 0.345 µg/mL) | 2 µM (≈ 0.691 µg/mL) | 4 µM (≈ 1.38 µg/mL) | 2 µM (≈ 0.691 µg/mL) | 4 µM (≈ 1.38 µg/mL) |
| CCc1ccc(-n2c(=O)oc3ccc(Br)cc3c2=O)cc1 | 8 µM (≈ 2.77 µg/mL) | 8 µM (≈ 2.77 µg/mL) | 32 µM (≈ 11.1 µg/mL) | 32 µM (≈ 11.1 µg/mL) | 8 µM (≈ 2.77 µg/mL) | 16 µM (≈ 5.54 µg/mL) | 16 µM (≈ 5.54 µg/mL) | 16 µM (≈ 5.54 µg/mL) |
| CCc1ccc(-n2c(=O)oc3ccc(Cl)cc3c2=O)cc1 | 8 µM (≈ 2.41 µg/mL) | 16 µM (≈ 4.83 µg/mL) | 16 µM (≈ 4.83 µg/mL) | 32 µM (≈ 9.66 µg/mL) | 16 µM (≈ 4.83 µg/mL) | 16 µM (≈ 4.83 µg/mL) | 16 µM (≈ 4.83 µg/mL) | 16 µM (≈ 4.83 µg/mL) |
| CCc1ccc(-n2c(=O)oc3cc(Cl)ccc3c2=O)cc1 | 8 µM (≈ 2.41 µg/mL) | 8 µM (≈ 2.41 µg/mL) | 8 µM (≈ 2.41 µg/mL) | 16 µM (≈ 4.83 µg/mL) | 16 µM (≈ 4.83 µg/mL) | 16 µM (≈ 4.83 µg/mL) | 16 µM (≈ 4.83 µg/mL) | 16 µM (≈ 4.83 µg/mL) |
| CCC(C)c1ccc(-n2c(=S)oc3cc(C)ccc3c2=S)cc1 (configuration not stated) | 0.25 µM (≈ 0.0854 µg/mL) | 0.5 µM (≈ 0.171 µg/mL) | 0.25 µM (≈ 0.0854 µg/mL) | 0.5 µM (≈ 0.171 µg/mL) | 2 µM (≈ 0.683 µg/mL) | 2 µM (≈ 0.683 µg/mL) | 0.5 µM (≈ 0.171 µg/mL) | 1 µM (≈ 0.342 µg/mL) |
| CC(C)(C)c1ccc(-n2c(=S)oc3ccc(Cl)cc3c2=S)cc1 | 0.25 µM (≈ 0.0905 µg/mL) | 0.5 µM (≈ 0.181 µg/mL) | 1 µM (≈ 0.362 µg/mL) | 2 µM (≈ 0.724 µg/mL) | 8 µM (≈ 2.9 µg/mL) | 8 µM (≈ 2.9 µg/mL) | 8 µM (≈ 2.9 µg/mL) | 8 µM (≈ 2.9 µg/mL) |
| Cc1ccc2c(=S)n(-c3ccc(C(C)(C)C)cc3)c(=S)oc2c1 | 0.25 µM (≈ 0.0854 µg/mL) | 0.5 µM (≈ 0.171 µg/mL) | 0.5 µM (≈ 0.171 µg/mL) | 1 µM (≈ 0.342 µg/mL) | 2 µM (≈ 0.683 µg/mL) | 2 µM (≈ 0.683 µg/mL) | 1 µM (≈ 0.342 µg/mL) | 2 µM (≈ 0.683 µg/mL) |
| CC(C)c1ccc(-n2c(=O)oc3ccc(F)cc3c2=O)cc1 | 8 µM (≈ 2.39 µg/mL) | 8 µM (≈ 2.39 µg/mL) | 8 µM (≈ 2.39 µg/mL) | 16 µM (≈ 4.79 µg/mL) | 8 µM (≈ 2.39 µg/mL) | 8 µM (≈ 2.39 µg/mL) | 8 µM (≈ 2.39 µg/mL) | 16 µM (≈ 4.79 µg/mL) |
| Cc1ccc2c(=O)n(-c3ccc(C(C)C)cc3)c(=O)oc2c1 |  |  |  |  |  |  | 32 µM (≈ 9.45 µg/mL) |  |
| CCC(C)c1ccc(-n2c(=O)oc3ccc(F)cc3c2=O)cc1 (configuration not stated) | 8 µM (≈ 2.51 µg/mL) | 8 µM (≈ 2.51 µg/mL) | 8 µM (≈ 2.51 µg/mL) | 8 µM (≈ 2.51 µg/mL) | 8 µM (≈ 2.51 µg/mL) | 8 µM (≈ 2.51 µg/mL) | 4 µM (≈ 1.25 µg/mL) | 8 µM (≈ 2.51 µg/mL) |
| CCC(C)c1ccc(-n2c(=O)oc3cc(C)ccc3c2=O)cc1 (configuration not stated) |  |  |  |  |  |  | 32 µM (≈ 9.9 µg/mL) |  |
| CCCCc1ccc(-n2c(=O)oc3ccc(Cl)cc3c2=O)cc1 | 16 µM (≈ 5.28 µg/mL) | 16 µM (≈ 5.28 µg/mL) | 16 µM (≈ 5.28 µg/mL) | 16 µM (≈ 5.28 µg/mL) | 8 µM (≈ 2.64 µg/mL) | 8 µM (≈ 2.64 µg/mL) | 8 µM (≈ 2.64 µg/mL) | 16 µM (≈ 5.28 µg/mL) |
| CC(C)(C)c1ccc(-n2c(=O)oc3ccc(Cl)cc3c2=O)cc1 | 8 µM (≈ 2.64 µg/mL) | 16 µM (≈ 5.28 µg/mL) | 16 µM (≈ 5.28 µg/mL) | 32 µM (≈ 10.6 µg/mL) | 8 µM (≈ 2.64 µg/mL) | 16 µM (≈ 5.28 µg/mL) | 8 µM (≈ 2.64 µg/mL) | 8 µM (≈ 2.64 µg/mL) |
| CC(C)(C)c1ccc(-n2c(=O)oc3ccc(F)cc3c2=O)cc1 | 16 µM (≈ 5.01 µg/mL) | 16 µM (≈ 5.01 µg/mL) | 16 µM (≈ 5.01 µg/mL) | 16 µM (≈ 5.01 µg/mL) | 16 µM (≈ 5.01 µg/mL) | 16 µM (≈ 5.01 µg/mL) | 8 µM (≈ 2.51 µg/mL) | 16 µM (≈ 5.01 µg/mL) |
